ChEMBL document CHEMBL4229554, “Design and Characterization of Novel Covalent Bromodomain and Extra-Terminal Domain (BET) Inhibitors Targeting a Methionine” (J Med Chem, 2018)
Calls of active or inactive are those of the source. No cut-off for these calls is given here.

How the values were obtained:
[1] = target: T1, Bromodomain-containing protein 4 (Homo sapiens, UniProt O60885); assay: Inhibition of N-terminal His-tagged BRD4 (BD1) (unknown origin) using biotinylated tetra-acetylated histone H4 peptide after 30 mins by alpha-screen assay
[2] = target: T1, Bromodomain-containing protein 4; assay: Inhibition of N-terminal His-tagged BRD4 (BD2) (unknown origin) using biotinylated tetra-acetylated histone H4 peptide after 30 mins by alpha-screen assay
[3] = target: T1, Bromodomain-containing protein 4; assay: Binding affinity to N-terminal His-tagged BRD4 (BD1) (unknown origin) assessed as change in melting temperature at 100 uM after 0.5 hrs by SYPRO orange protein staining-based thermal denaturation assay
Procedure, shortened: (§1)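 N-terminally His-tagged recombinant BRD4(BD1), 5 µM, incubated with 100 µM compound and 5X SYPRO Orange in 50 mM NaCl/50 mM HEPES pH 7.4 for 30 min or 4 h. Protein thermal shift melt gives ΔTm; more than one transition may be resolved.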

[4] = target: T1, Bromodomain-containing protein 4; assay: Binding affinity to N-terminal His-tagged BRD4 (BD1) (unknown origin) assessed as change in melting temperature at 100 uM after 4 hrs by SYPRO orange protein staining-based thermal denaturation assay; procedure, shortened: as §1
[5] = tested on: MV4-11; assay: Antiproliferative activity against human MV4-11 cells after 48 hrs by cell-titer 96 aqueous one solution reagent-based assay; type: functional
Procedure, shortened: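 MV4-11 seeded at 25,000–50,000 cells/well with two-fold compound dilutions added at seeding, triplicate wells. DMSO 0.1% final as negative control. Continuous treatment at 37 °C, 5% CO2, measured at 48 h. CellTiter 96 AQueous One reagent for 3 h, then absorbance at 490 nm. % proliferation = (OD sample − OD blank)/OD DMSO × 100. IC50 taken from dose–response.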

[6] = tested on: MV4-11; assay: Antiproliferative activity against human MV4-11 cells preincubated for 24 hrs by followed by compound washout measured after 48 hrs post compound washout by cell-titer 96 aqueous one solution reagent-based assay; type: functional
Procedure, shortened: (§2)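 Washout format: MV4-11 plated at 25,000 cells/well with two-fold dilutions, triplicate wells. Cells treated 24 h, compound removed and cells washed twice with conditioned media. Growth continued 48 h in compound-free media. Read with CellTiter 96 AQueous One reagent, absorbance 490 nm, expressed as % of DMSO control.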

[7] = target: T1, Bromodomain-containing protein 4; assay: Irreversible inhibition of BRD4 in human MV4-11 cells assessed as suppression of MYC mRNA levels preincubated for 4 hrs followed by compound washout measured after 4 to 24 hrs post washout by RT-PCR analysis; type: cell-based
Procedure, shortened: (§3)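 MV4-11 cells, 50,000/well, exposed for 4 h at 37 °C, 5% CO2 to compound in IMDM + 10% FBS (0.2% DMSO final; DMSO-only control). Cells washed 3 times with conditioned media and placed in compound-free media, then harvested after washout for mRNA capture. One-step TaqMan real-time PCR with cyclophilin A reference. Results given as % of DMSO control.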

[8] = target: T1, Bromodomain-containing protein 4; assay: Irreversible inhibition of BRD4 in human MV4-11 cells assessed as suppression of BCL2 mRNA levels preincubated for 4 hrs followed by compound washout measured after 4 to 24 hrs post washout by RT-PCR analysis; type: cell-based; procedure, shortened: as §3
[9] = target: T1, Bromodomain-containing protein 4; assay: Irreversible inhibition of BRD4 in human MV4-11 cells assessed as suppression of CCR1 mRNA levels preincubated for 4 hrs followed by compound washout measured after 4 to 24 hrs post washout by RT-PCR analysis; type: cell-based; procedure, shortened: as §3
[10] = target: T1, Bromodomain-containing protein 4; assay: Irreversible inhibition of BRD4 in human MV4-11 cells assessed as suppression of […] mRNA levels preincubated for 4 hrs followed by compound washout measured after 4 to 24 hrs post washout by RT-PCR analysis; type: cell-based; procedure, shortened: as §3
[11] = target: T1, Bromodomain-containing protein 4; assay: Irreversible inhibition of BRD4 in human MV4-11 cells assessed as suppression of IL1RN mRNA levels preincubated for 4 hrs followed by compound washout measured after 4 to 24 hrs post washout by RT-PCR analysis; type: cell-based; procedure, shortened: as §3
[12] = tested on: MV4-11; assay: Antiproliferative activity against human MV4-11 cells incubated for 24 hrs followed by compound removal and further incubation for 48 hrs by cell-titer 96 aqueous one solution reagent-based assay; type: functional; procedure, shortened: as §2
[13] = target: PH-interacting protein (Homo sapiens) (UniProt Q8WWQ0); assay: Binding affinity to PHIP (unknown origin) assessed as change in melting temperature at 100 uM after 0.5 to 4 hrs by SYPRO orange protein staining-based thermal denaturation assay
Procedure, shortened: (§4)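 Thermal shift (PTS) screen of non-BET bromodomains. Each domain at 5 µM incubated with 100 µM covalent or control compound plus 5X SYPRO Orange in 50 mM NaCl/50 mM HEPES pH 7.4 for 30 min or 4 h. Change in Tm recorded, with a search for a high-Tm species.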

[14] = target: SWI/SNF-related matrix-associated actin-dependent regulator of chromatin subfamily A member 4 (Homo sapiens) (UniProt P51532); assay: Binding affinity to BRG1 (unknown origin) assessed as change in melting temperature at 100 uM after 0.5 to 4 hrs by SYPRO orange protein staining-based thermal denaturation assay; procedure, shortened: as §4
[15] = target: Transcription initiation factor TFIID subunit 1 (Homo sapiens) (UniProt P21675); assay: Binding affinity to TAF1(2) (unknown origin) assessed as change in melting temperature at 100 uM after 0.5 to 4 hrs by SYPRO orange protein staining-based thermal denaturation assay; procedure, shortened: as §4
Sequence of Transcription initiation factor TFIID subunit 1 (Homo sapiens) (P21675 whole entry): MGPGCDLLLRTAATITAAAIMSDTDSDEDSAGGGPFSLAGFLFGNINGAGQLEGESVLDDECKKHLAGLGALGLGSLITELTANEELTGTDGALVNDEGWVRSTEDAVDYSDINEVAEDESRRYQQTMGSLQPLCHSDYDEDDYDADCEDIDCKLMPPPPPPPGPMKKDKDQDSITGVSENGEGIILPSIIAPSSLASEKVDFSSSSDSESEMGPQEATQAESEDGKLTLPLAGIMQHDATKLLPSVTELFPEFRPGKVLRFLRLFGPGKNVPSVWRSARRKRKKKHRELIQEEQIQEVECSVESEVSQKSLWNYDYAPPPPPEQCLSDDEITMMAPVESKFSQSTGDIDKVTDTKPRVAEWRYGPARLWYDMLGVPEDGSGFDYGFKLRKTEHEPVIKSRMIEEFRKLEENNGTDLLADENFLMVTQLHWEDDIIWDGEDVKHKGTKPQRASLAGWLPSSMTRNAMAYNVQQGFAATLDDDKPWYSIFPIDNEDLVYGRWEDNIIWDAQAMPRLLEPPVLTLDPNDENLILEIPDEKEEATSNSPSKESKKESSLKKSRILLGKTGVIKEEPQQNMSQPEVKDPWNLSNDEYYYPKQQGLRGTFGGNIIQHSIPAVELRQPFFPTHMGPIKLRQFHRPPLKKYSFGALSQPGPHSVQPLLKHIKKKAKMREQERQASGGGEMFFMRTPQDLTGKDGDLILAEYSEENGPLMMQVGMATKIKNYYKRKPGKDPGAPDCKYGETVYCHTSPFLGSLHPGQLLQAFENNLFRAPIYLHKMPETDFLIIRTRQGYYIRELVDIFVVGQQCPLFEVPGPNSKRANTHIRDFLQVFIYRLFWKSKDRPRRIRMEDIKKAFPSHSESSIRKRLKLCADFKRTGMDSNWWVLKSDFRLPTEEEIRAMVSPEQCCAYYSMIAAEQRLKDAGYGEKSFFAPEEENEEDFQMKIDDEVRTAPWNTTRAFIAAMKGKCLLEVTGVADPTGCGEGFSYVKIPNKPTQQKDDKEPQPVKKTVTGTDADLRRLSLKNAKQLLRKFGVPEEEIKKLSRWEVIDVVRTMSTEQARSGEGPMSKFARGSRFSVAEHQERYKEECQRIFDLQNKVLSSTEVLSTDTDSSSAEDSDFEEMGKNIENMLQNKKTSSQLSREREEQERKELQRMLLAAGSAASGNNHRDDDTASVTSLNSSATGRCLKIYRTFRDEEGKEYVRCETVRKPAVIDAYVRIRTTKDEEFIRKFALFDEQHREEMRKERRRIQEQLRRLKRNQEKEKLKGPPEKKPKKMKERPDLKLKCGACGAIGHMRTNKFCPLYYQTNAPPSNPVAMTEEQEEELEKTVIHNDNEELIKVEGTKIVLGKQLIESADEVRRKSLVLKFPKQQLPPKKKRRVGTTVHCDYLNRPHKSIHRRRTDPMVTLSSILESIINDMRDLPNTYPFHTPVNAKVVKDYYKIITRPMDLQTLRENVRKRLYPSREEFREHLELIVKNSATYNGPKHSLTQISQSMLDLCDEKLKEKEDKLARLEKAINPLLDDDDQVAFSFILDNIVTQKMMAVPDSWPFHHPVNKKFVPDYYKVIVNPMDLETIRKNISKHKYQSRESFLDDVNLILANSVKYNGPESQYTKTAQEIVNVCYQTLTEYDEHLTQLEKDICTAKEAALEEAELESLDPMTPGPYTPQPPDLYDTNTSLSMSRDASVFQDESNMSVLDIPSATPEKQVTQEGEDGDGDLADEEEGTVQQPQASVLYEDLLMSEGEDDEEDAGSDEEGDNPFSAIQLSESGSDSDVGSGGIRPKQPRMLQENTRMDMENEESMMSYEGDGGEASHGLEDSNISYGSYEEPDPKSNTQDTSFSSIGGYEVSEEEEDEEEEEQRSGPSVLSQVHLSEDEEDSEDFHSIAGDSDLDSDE

[16] = target: Histone acetyltransferase p300 (Homo sapiens) (UniProt Q09472); assay: Binding affinity to P300 (unknown origin) assessed as change in melting temperature at 100 uM after 0.5 to 4 hrs by SYPRO orange protein staining-based thermal denaturation assay; procedure, shortened: as §4
Sequence of Histone acetyltransferase p300 (Homo sapiens) (Q09472 whole entry): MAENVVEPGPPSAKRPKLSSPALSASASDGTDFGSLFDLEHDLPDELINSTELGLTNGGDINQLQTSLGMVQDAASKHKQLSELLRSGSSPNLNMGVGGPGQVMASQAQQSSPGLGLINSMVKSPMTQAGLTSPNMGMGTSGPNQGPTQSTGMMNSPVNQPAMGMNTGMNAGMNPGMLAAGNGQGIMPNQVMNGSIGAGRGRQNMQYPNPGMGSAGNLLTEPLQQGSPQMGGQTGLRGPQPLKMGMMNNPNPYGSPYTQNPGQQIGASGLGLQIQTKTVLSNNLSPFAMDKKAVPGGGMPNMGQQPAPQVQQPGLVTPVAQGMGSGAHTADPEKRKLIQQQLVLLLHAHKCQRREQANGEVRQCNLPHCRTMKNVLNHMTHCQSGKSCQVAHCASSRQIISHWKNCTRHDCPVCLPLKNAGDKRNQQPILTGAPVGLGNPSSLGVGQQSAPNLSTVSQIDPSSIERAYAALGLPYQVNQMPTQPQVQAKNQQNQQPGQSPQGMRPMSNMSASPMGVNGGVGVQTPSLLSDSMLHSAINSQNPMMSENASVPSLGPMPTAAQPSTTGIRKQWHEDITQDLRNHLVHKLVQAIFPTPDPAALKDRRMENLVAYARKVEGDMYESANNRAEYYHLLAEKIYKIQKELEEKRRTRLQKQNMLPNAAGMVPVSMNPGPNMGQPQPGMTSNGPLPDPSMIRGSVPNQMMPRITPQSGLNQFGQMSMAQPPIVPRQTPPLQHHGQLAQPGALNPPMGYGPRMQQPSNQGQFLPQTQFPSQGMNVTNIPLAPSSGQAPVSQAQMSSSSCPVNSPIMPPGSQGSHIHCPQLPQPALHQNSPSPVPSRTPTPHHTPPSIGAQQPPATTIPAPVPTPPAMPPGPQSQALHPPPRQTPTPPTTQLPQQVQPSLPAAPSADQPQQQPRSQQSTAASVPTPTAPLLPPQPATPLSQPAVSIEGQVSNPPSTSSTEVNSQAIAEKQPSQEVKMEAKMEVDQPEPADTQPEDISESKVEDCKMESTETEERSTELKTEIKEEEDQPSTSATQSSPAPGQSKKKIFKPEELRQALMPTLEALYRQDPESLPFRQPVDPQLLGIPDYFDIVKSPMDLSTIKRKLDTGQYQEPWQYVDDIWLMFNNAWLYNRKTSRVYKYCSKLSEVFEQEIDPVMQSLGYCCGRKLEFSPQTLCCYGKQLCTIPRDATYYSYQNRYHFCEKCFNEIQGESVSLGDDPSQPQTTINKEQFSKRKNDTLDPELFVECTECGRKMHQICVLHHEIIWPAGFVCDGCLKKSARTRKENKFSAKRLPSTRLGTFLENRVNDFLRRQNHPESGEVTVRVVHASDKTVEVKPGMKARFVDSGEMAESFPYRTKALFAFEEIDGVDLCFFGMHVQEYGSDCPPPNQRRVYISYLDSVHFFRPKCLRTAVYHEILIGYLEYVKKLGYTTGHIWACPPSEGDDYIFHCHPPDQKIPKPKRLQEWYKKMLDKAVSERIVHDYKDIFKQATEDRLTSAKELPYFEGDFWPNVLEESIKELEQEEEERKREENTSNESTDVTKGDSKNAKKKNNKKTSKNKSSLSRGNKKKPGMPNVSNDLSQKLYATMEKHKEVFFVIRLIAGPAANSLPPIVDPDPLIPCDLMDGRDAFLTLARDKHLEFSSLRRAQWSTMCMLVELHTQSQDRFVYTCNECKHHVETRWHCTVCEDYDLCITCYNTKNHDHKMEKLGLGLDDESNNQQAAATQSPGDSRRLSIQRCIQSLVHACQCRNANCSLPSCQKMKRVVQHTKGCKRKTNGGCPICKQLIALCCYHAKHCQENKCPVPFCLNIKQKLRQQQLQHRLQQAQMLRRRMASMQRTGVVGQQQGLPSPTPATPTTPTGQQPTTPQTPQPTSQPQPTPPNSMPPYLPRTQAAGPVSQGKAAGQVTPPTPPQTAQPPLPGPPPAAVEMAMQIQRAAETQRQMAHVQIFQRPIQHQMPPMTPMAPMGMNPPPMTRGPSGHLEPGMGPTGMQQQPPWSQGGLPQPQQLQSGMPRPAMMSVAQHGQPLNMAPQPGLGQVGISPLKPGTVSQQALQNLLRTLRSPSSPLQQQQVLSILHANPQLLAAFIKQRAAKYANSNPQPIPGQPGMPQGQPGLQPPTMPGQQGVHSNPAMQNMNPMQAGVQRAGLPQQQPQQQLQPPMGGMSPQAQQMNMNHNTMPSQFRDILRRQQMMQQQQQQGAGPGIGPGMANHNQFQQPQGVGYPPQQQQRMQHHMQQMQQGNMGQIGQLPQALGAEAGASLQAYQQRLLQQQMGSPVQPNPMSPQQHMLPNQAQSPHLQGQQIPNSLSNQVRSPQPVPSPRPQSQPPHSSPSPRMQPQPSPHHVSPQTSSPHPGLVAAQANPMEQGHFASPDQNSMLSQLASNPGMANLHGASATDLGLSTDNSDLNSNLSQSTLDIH

[17] = target: T2, Peregrin (Homo sapiens) (UniProt P55201); assay: Binding affinity to BRPF1 (unknown origin) assessed as change in melting temperature at 100 uM after 0.5 to 4 hrs by SYPRO orange protein staining-based thermal denaturation assay; procedure, shortened: as §4
T2 sequence (whole entry): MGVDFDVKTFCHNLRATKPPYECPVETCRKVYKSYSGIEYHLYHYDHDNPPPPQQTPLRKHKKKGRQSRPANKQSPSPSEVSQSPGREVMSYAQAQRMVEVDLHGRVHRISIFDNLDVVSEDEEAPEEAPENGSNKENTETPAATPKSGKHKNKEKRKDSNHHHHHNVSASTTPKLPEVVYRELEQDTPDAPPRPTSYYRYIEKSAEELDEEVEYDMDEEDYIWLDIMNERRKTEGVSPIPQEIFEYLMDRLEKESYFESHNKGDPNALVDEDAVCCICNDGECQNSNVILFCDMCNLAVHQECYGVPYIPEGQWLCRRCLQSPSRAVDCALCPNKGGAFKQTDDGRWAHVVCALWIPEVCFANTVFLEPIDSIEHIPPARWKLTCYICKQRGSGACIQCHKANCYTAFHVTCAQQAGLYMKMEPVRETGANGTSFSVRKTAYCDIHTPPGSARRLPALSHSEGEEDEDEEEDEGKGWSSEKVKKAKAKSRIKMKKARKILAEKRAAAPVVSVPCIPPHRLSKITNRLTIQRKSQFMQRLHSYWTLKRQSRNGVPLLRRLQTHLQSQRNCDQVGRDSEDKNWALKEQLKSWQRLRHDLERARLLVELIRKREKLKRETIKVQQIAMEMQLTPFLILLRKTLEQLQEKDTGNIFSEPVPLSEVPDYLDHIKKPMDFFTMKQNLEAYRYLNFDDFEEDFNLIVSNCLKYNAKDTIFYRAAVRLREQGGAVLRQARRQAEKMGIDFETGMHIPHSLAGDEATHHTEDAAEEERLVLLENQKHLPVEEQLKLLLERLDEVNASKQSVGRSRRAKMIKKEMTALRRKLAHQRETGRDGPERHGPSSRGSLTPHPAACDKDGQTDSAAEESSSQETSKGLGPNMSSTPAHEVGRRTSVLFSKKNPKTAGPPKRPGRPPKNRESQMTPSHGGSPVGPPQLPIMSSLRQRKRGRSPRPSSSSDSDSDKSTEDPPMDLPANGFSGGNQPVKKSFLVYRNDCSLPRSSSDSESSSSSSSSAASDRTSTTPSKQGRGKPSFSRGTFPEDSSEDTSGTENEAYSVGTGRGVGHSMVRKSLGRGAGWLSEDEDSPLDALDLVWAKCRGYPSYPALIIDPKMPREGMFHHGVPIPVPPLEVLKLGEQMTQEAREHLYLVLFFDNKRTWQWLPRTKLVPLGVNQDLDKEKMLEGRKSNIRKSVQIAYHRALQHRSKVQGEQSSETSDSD

[18] = target: CREB-binding protein (Homo sapiens) (UniProt Q92793); assay: Binding affinity to CREBBP (unknown origin) assessed as change in melting temperature at 100 uM after 0.5 to 4 hrs by SYPRO orange protein staining-based thermal denaturation assay; procedure, shortened: as §4
[19] = target: T1, Bromodomain-containing protein 4; assay: Inhibition of N-terminal His-tagged BRD4 (BD1/BD2) (unknown origin) using biotinylated tetra-acetylated histone H4 peptide after 30 mins by alpha-screen assay
[20] = target: T1, Bromodomain-containing protein 4; assay: Binding affinity to N-terminal His-tagged BRD4 (BD1) (unknown origin) assessed as change in melting temperature incubated for 4 hrs in presence of increasing concentrations of cysteine amino acids by SYPRO orange protein staining-based thermal denaturation assay
Procedure, shortened: (§5)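 Preformed BRD4(BD1)–compound covalent complex incubated with excess free cysteine or methionine. Reversibility assessed by SYPRO Orange thermal denaturation, monitoring the complex's Tm.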

[21] = target: T1, Bromodomain-containing protein 4; assay: Binding affinity to N-terminal His-tagged BRD4 (BD1) (unknown origin) assessed as change in melting temperature incubated for 4 hrs in presence of increasing concentrations of methionine by SYPRO orange protein staining-based thermal denaturation assay; procedure, shortened: as §5
[22] = target: T1, Bromodomain-containing protein 4; assay: Inhibition of N-terminal His-tagged BRD4 (BD1) (unknown origin) using biotinylated tetra-acetylated histone H4 peptide after 5 mins by alpha-screen assay
Procedure, shortened: (§6)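 AlphaScreen: N-terminally His-tagged BRD4(BD1) (20–200 nM) with biotinylated tetra-acetylated H4 peptide (3–75 nM) in 50 mM HEPES, 100 mM NaCl, 0.1% BSA, pH 7.4, under green light. Nickel-chelate acceptor and streptavidin donor beads at 2 µg/mL final, serially diluted compounds added. Luminescence read at 570 nm.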

[23] = target: T1, Bromodomain-containing protein 4; assay: Inhibition of N-terminal His-tagged BRD4 (BD1) (unknown origin) using biotinylated tetra-acetylated histone H4 peptide after 1 hr by alpha-screen assay; procedure, shortened: as §6
[24] = target: T1, Bromodomain-containing protein 4; assay: Inhibition of N-terminal His-tagged BRD4 (BD1) (unknown origin) using biotinylated tetra-acetylated histone H4 peptide after 4 hrs by alpha-screen assay; procedure, shortened: as §6
[25] = tested on: MV4-11; assay: Induction of apoptosis in human MV4-11 cells assessed as viable cells after 72 hrs by FITC annexin V-staining based flow cytometry (reference value: 96.4%); type: functional
[26] = tested on: MV4-11; assay: Induction of apoptosis in human MV4-11 cells assessed as early apoptotic cells after 72 hrs by FITC annexin V-staining based flow cytometry (reference value: 1.87%); type: functional
[27] = tested on: MV4-11; assay: Induction of apoptosis in human MV4-11 cells assessed as late apoptotic cells after 72 hrs by FITC annexin V-staining based flow cytometry (reference value: 1.53%); type: functional
[28] = tested on: MV4-11; assay: Induction of apoptosis in human MV4-11 cells assessed as necrotic cells after 72 hrs by FITC annexin V-staining based flow cytometry (reference value: 0.21%); type: functional
[29] = tested on: PBMC; assay: Cytotoxicity against human PBMC assessed as reduction in cell viability after 24 hrs by cell-titer 96 aqueous one solution reagent-based assay
[30] = target: T1, Bromodomain-containing protein 4; assay: Ratio of IC50 for inhibition of N-terminal His-tagged BRD4 (BD1) (unknown origin) using biotinylated tetra-acetylated histone H4 peptide after 4 hrs by alpha-screen assay to IC50 for inhibition of N-terminal His-tagged BRD4(BD1) (unknown origin) using biotinylated tetra-acetylated histone H4 peptide after 5 mins by alpha-screen assay; procedure, shortened: as §6

Row | Compound | IC50 [1] [nM] | IC50 [2] [nM] | Activity [3] | Activity [4] | Activity [6] | Activity [12] | Activity [13] | Activity [14] | Activity [15] | Activity [16] | Activity [17] | Activity [18] | IC50 [19] [nM] | IC50 [22] [nM] | IC50 [23] [nM] | IC50 [24] [nM] | Activity [25] [%] | Activity [26] [%] | Activity [27] [%] | Activity [28] [%] | other results
1 | Cc1noc(C)c1-c1ccc(=O)n(Cc2ccc(C3CO3)c(F)c2)c1 (stereo not given) | 160 | 130 | Active | Active | Active | Active | inactive | inactive | inactive | inactive | inactive | inactive | – | – | – | – | – | – | – | – | Activity [5]: Active; inhibition [7]: Active; inhibition [8]: Active; inhibition [9]: Active; inhibition [10]: Active; inhibition [11]: Active
2 | Cc1noc(C)c1-c1ccc(=O)n(Cc2ccccc2)c1 | 230 | 80 | – | – | – | – | inactive | inactive | inactive | inactive | inactive | inactive | 280 | – | – | – | – | – | – | – | ΔTm [3]: 5 °C; Activity [20]: Active; Activity [21]: Active
3 | Cc1noc(C)c1-c1cc(N)c2ncn(Cc3ccc(C4CO4)cc3)c2c1 (stereo not given) | 50 | 50 | Active | Active | Active | Active | – | – | – | – | – | – | 60 | 274 | 75 | 15 | 12.5 | 65.9 | 19.6 | 2.05 | Activity [29]: Non-Toxic; Ratio IC50 [30]: 18
4 | Cc1noc(C)c1-c1cc(N)c2ncn(Cc3ccccc3)c2c1 | 20 | 10 | Active | Active | – | – | – | – | – | – | – | – | 50 | 17 | 8 | 19 | 17.6 | 45 | 24.2 | 13.3 | Activity [29]: Non-Toxic; Ratio IC50 [30]: 1
